Data taken from ChEMBL document CHEMBL2417469, “Synthesis of novel analogs of 2-pyrazoline obtained from [(7-chloroquinolin-4-yl)amino]chalcones and hydrazine as potential antitumor and antimalarial agents” (Eur J Med Chem, 2013).

Experiments:
Format in all cases: functional
Plasmodium falciparum = experiment: Antimalarial activity against Plasmodium falciparum NF54 infected in human serum at 20 ug/ml after 48 hrs by fluorometric method
Procedure, shortened: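 Asynchronous P. falciparum NF54 at 1.5–2% parasitemia, 5% hematocrit in RPMI with 10% human serum, exposed 48 h at 37 °C under 90% N2/5% CO2/5% O2 at the stated concentration; parasite DNA stained with ethidium bromide after proteinase K lysis; viability % = (Flu treated − medium)/(Flu untreated − medium) ×100; triplicate.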

MDA-MB-231 = experiment: Cytotoxicity against human MDA-MB-231 cells after 48 hrs by SRB assay; settings: MDA-MB-231, 48 h
Procedure, shortened: (§1)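 NCI 60-cell-line screen. Cells preincubated 24 h at 37 °C, 5% CO2; time-zero plates TCA-fixed. Compounds dissolved in DMSO and tested at five concentrations (100, 10, 1.0, 0.1, 0.01 µM) for 48 h continuous exposure. Adherent cells fixed with cold TCA (10% final), then SRB stained; absorbance at 515 nm. GI50, TGI and LC50 calculated from growth relative to time-zero and untreated controls.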

DU-145 = experiment: Cytotoxicity against human DU145 cells after 48 hrs by SRB assay; settings: DU-145, 48 h; procedure, shortened: as §1
UO-31 = experiment: Cytotoxicity against human UO31 cells after 48 hrs by SRB assay; settings: UO-31, 48 h
Procedure, shortened: (§2)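 NCI 60-cell screen. Cells grew 24 h (37 °C, 5% CO2) before compound was added. Compounds were in DMSO and diluted in medium with gentamicin, then tested at five levels (100, 10, 1.0, 0.1, 0.01 µM) with 48 h continuous exposure. Adherent cells were fixed with TCA (10% final) and stained with 0.4% SRB, absorbance read at 515 nm. A time-zero plate was included. LC50 is the concentration giving 50% loss of protein relative to time zero.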

RXF 393 = experiment: Cytotoxicity against human RXF393 cells after 48 hrs by SRB assay; settings: RXF 393, 48 h; procedure, shortened: as §1
A498 = experiment: Cytotoxicity against human A498 cells after 48 hrs by SRB assay; settings: A498, 48 h; for CC50: read-out: LC50 (the source's name); procedure, shortened: as §1
OVCAR-5 = experiment: Cytotoxicity against human OVCAR5 cells after 48 hrs by SRB assay; settings: OVCAR-5, 48 h; procedure, shortened: as §1
OVCAR-4 = experiment: Cytotoxicity against human OVCAR4 cells after 48 hrs by SRB assay; settings: OVCAR-4, 48 h; procedure, shortened: as §1
IGROV-1 = experiment: Cytotoxicity against human IGROV1 cells after 48 hrs by SRB assay; settings: IGROV-1, 48 h; procedure, shortened: as §1
UACC-257 = experiment: Cytotoxicity against human UACC257 cells after 48 hrs by SRB assay; settings: UACC-257, 48 h; procedure, shortened: as §2
U-251 = experiment: Cytotoxicity against human U251 cells after 48 hrs by SRB assay; settings: U-251, 48 h; for CC50: read-out: LC50 (the source's name); procedure, shortened: as §2
SNB-75 = experiment: Cytotoxicity against human SNB75 cells after 48 hrs by SRB assay; settings: SNB-75, 48 h; procedure, shortened: as §2
SF-539 = experiment: Cytotoxicity against human SF539 cells after 48 hrs by SRB assay; settings: SF-539, 48 h; for CC50: read-out: LC50 (the source's name); procedure, shortened: as §1
SNB-19 = experiment: Cytotoxicity against human SNB19 cells after 48 hrs by SRB assay; settings: SNB-19, 48 h; procedure, shortened: as §2
SF-295 = experiment: Cytotoxicity against human SF295 cells after 48 hrs by SRB assay; settings: SF-295, 48 h; procedure, shortened: as §1
SW-620 = experiment: Cytotoxicity against human SW620 cells after 48 hrs by SRB assay; settings: SW-620, 48 h; procedure, shortened: as §2
SF-268 = experiment: Cytotoxicity against human SF268 cells after 48 hrs by SRB assay; settings: SF-268, 48 h; procedure, shortened: as §1
HCC 2998 = experiment: Cytotoxicity against human HCC2998 cells after 48 hrs by SRB assay; settings: HCC 2998, 48 h; procedure, shortened: as §1
NCI-H226 = experiment: Cytotoxicity against human NCI-H226 cells after 48 hrs by SRB assay; settings: NCI-H226, 48 h; procedure, shortened: as §1
[1] = Cytotoxicity against human EKVX cells after 48 hrs by SRB assay; procedure, shortened: as §1
MOLT-4 = experiment: Cytotoxicity against human MOLT4 cells after 48 hrs by SRB assay; settings: MOLT-4, 48 h; procedure, shortened: as §1
K562 = experiment: Cytotoxicity against human K562 cells after 48 hrs by SRB assay; settings: K562, 48 h; procedure, shortened: as §1

With O=CN1N=C(c2cccc(Nc3ccnc4cc(Cl)ccc34)c2)CC1c1ccc(Cl)cc1 (configuration not stated) the inhibition at 20 µg/mL (Plasmodium falciparum) was 7%, the GI50 (MDA-MB-231) was 2.12 µM and the LC50 (concentration killing 50% of cells present at time zero) (MDA-MB-231) was greater than 100 µM. The GI50 (DU-145) was 4.17 µM, the LC50 (concentration killing 50% of cells) (DU-145) was greater than 100 µM and the GI50 (UO-31) was 0.88 µM. The LC50 (UO-31) was greater than 100 µM, the GI50 (RXF 393) was 3.08 µM and the LC50 (concentration killing 50% of cells) (RXF 393) was greater than 100 µM. The GI50 (A498) was 0.83 µM, the CC50 (A498) was greater than 100 µM and the GI50 (OVCAR-5) was greater than 100 µM. For the same compound, the LC50 (OVCAR-5) was greater than 100 µM, the GI50 (OVCAR-4) was 4.13 µM and the LC50 (OVCAR-4) was greater than 100 µM. The GI50 (IGROV-1) was 0.76 µM, the LC50 (concentration killing 50% of cells relative to time zero) (IGROV-1) was greater than 100 µM and the LC50 (UACC-257) was greater than 100 µM. For the same compound, the GI50 (U-251) was 1.29 µM, the CC50 (U-251) was greater than 100 µM and the GI50 (SNB-75) was 1.58 µM. It also gave an LC50 (50% net cell kill) (SNB-75) greater than 100 µM, a GI50 (SF-539) of 3.78 µM and a CC50 (SF-539) greater than 100 µM. For the same compound, the GI50 (SNB-19) was 3.48 µM, the LC50 (SNB-19) was greater than 100 µM and the GI50 (SF-295) was 1.06 µM. It also gave an LC50 (SF-295) greater than 100 µM, a GI50 (SW-620) of 0.56 µM and an LC50 (SW-620) greater than 100 µM. For the same compound, the GI50 (SF-268) was 4.37 µM, the LC50 (SF-268) was greater than 100 µM and the GI50 (HCC 2998) was 3.36 µM. For the same compound, the LC50 (HCC 2998) was greater than 100 µM, the GI50 (NCI-H226) was greater than 100 µM and the LC50 (50% lethal concentration) (NCI-H226) was greater than 100 µM. The GI50 [1] was greater than 100 µM, the LC50 [1] was greater than 100 µM and the GI50 (MOLT-4) was 1.92 µM. It also gave an LC50 (MOLT-4) greater than 100 µM, a GI50 (K562) of 0.41 µM and an LC50 (concentration killing 50% of cells) (K562) greater than 100 µM.

O=CN1N=C(c2cccc(Nc3ccnc4cc(Cl)ccc34)c2)CC1c1ccccc1 (configuration not stated) showed an inhibition at 20 µg/mL (Plasmodium falciparum) of 0%, a GI50 (MDA-MB-231) of 1.15 µM and an LC50 (concentration killing 50% of cells present at time zero) (MDA-MB-231) greater than 100 µM. For the same compound, the GI50 (DU-145) was 0.44 µM, the LC50 (concentration killing 50% of cells) (DU-145) was greater than 100 µM and the GI50 (UO-31) was 0.41 µM. The LC50 (UO-31) was greater than 100 µM, the GI50 (RXF 393) was 0.39 µM and the LC50 (concentration killing 50% of cells) (RXF 393) was greater than 100 µM. The GI50 (A498) was 0.23 µM, the CC50 (A498) was greater than 100 µM and the GI50 (OVCAR-5) was 1.38 µM. It also gave an LC50 (OVCAR-5) greater than 100 µM, a GI50 (OVCAR-4) of 0.56 µM and an LC50 (OVCAR-4) greater than 100 µM. The GI50 (IGROV-1) was 0.82 µM, the LC50 (concentration killing 50% of cells relative to time zero) (IGROV-1) was greater than 100 µM and the GI50 (UACC-257) was 0.33 µM. The LC50 (UACC-257) was greater than 100 µM, the GI50 (U-251) was 0.37 µM and the CC50 (U-251) was 5.07 µM. It also gave a GI50 (SNB-75) of 0.22 µM, an LC50 (50% net cell kill) (SNB-75) greater than 100 µM and a GI50 (SF-539) of 0.31 µM. For the same compound, the CC50 (SF-539) was 35.7 µM, the GI50 (SNB-19) was 0.6 µM and the LC50 (SNB-19) was greater than 100 µM. It also gave a GI50 (SF-295) of 0.37 µM, an LC50 (SF-295) of 41.2 µM and a GI50 (SW-620) of 0.35 µM. It also gave an LC50 (SW-620) greater than 100 µM, a GI50 (SF-268) of 1.04 µM and an LC50 (SF-268) greater than 100 µM. The GI50 (HCC 2998) was 1.22 µM, the LC50 (HCC 2998) was greater than 100 µM and the GI50 (NCI-H226) was 6.91 µM. For the same compound, the LC50 (50% lethal concentration) (NCI-H226) was greater than 100 µM, the GI50 [1] was 0.95 µM and the LC50 [1] was greater than 100 µM. For the same compound, the GI50 (MOLT-4) was 0.39 µM, the LC50 (MOLT-4) was greater than 100 µM and the GI50 (K562) was 0.26 µM. It also gave an LC50 (concentration killing 50% of cells) (K562) greater than 100 µM.

For COc1ccc(C2CC(c3cccc(Nc4ccnc5cc(Cl)ccc45)c3)=NN2C=O)cc1 (configuration not stated), the inhibition at 20 µg/mL (Plasmodium falciparum) was 4.1%, the GI50 (MDA-MB-231) was 3.19 µM and the LC50 (concentration killing 50% of cells present at time zero) (MDA-MB-231) was greater than 100 µM. The GI50 (DU-145) was 1.35 µM, the LC50 (concentration killing 50% of cells) (DU-145) was greater than 100 µM and the GI50 (UO-31) was 0.85 µM. The LC50 (UO-31) was greater than 100 µM, the GI50 (RXF 393) was 0.85 µM and the LC50 (concentration killing 50% of cells) (RXF 393) was greater than 100 µM. For the same compound, the GI50 (A498) was 0.26 µM, the CC50 (A498) was greater than 100 µM and the GI50 (OVCAR-5) was 3.51 µM. It also gave an LC50 (OVCAR-5) greater than 100 µM, a GI50 (OVCAR-4) of 0.89 µM and an LC50 (OVCAR-4) greater than 100 µM. It also gave a GI50 (IGROV-1) of 1.44 µM, an LC50 (concentration killing 50% of cells relative to time zero) (IGROV-1) greater than 100 µM and an LC50 (UACC-257) greater than 100 µM. The GI50 (U-251) was 0.45 µM, the CC50 (U-251) was 41.8 µM and the GI50 (SNB-75) was 0.33 µM. The LC50 (50% net cell kill) (SNB-75) was greater than 100 µM, the GI50 (SF-539) was 0.61 µM and the CC50 (SF-539) was 66.2 µM. For the same compound, the GI50 (SNB-19) was 0.87 µM, the LC50 (SNB-19) was greater than 100 µM and the GI50 (SF-295) was 0.32 µM. It also gave an LC50 (SF-295) greater than 100 µM, a GI50 (SW-620) of 0.36 µM and an LC50 (SW-620) greater than 100 µM. The GI50 (SF-268) was 2.56 µM, the LC50 (SF-268) was greater than 100 µM and the GI50 (HCC 2998) was 1.32 µM. The LC50 (HCC 2998) was greater than 100 µM, the GI50 (NCI-H226) was 41.6 µM and the LC50 (50% lethal concentration) (NCI-H226) was greater than 100 µM. For the same compound, the GI50 [1] was 0.64 µM, the LC50 [1] was greater than 100 µM and the GI50 (MOLT-4) was 0.49 µM. The LC50 (MOLT-4) was greater than 100 µM, the GI50 (K562) was 0.29 µM and the LC50 (concentration killing 50% of cells) (K562) was greater than 100 µM.
